According to ChEMBL document CHEMBL1142973, “Enzymatically activated cycloSal-d4T-monophosphates: The third generation of cycloSal-pronucleotides” (J Med Chem, 2007):

Experiments:
[1] = Chemical stability in phosphate buffer at pH 7.3; format: physicochemical
How it was run: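 Triesters incubated in aqueous 25 mM phosphate buffer, pH 7.3; hydrolysis products (d4TMP, salicyl alcohol) followed by HPLC to give half-lives.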

[2] = tested on: Human immunodeficiency virus 1; experiment: Antiviral activity against HIV1 in CEM/0 cells; format: functional, organism-based; settings: Human immunodeficiency virus 1, CCRF-CEM
How it was run: (§1)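 CEM/0 cells at 4 × 10^5 cells/mL infected with HIV (HIV-1, or HIV-2 strain ROD) at ~100 CCID50 per mL; virus stocks from infected MT-4 cell supernatants. Mixed 1:1 with compound dilutions, 4-5 days; giant cell formation scored microscopically. EC50, means of two to three independent experiments.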

[3] = tested on: Human immunodeficiency virus 2; experiment: Antiviral activity against HIV2 ROD in CEM/0 cells; format: functional, organism-based; settings: Human immunodeficiency virus 2, ROD, CCRF-CEM; how it was run: as §1
[4] = tested on: Human immunodeficiency virus 2; experiment: Antiviral activity against HIV2 ROD in CEM/TK- cells; format: functional, organism-based; settings: Human immunodeficiency virus 2, ROD
How it was run: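 Thymidine kinase-deficient CEM/TK- cells at 4 × 10^5 cells/mL infected with HIV-2 (ROD, MT-4-grown stock) at ~100 CCID50/mL; mixed 1:1 with compound dilutions; giant cell formation scored microscopically after 4-5 days. EC50 as means of two to three independent experiments.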

[5] = Hydrolysis half life in CEM cell extracts at pH 6.9; format: ADME; settings: human, CEM (CCRF-CEM) cell extracts
[6] = Hydrolysis half life in […]/FCS medium at pH 7.6; format: ADME; settings: cattle, […]/FCS culture medium
How it was run: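 Incubated in RPMI-1640 culture medium with 10% heat-inactivated fetal calf serum, pH 7.6; cleavage products followed by HPLC to derive half-lives.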

[7] = Hydrolysis half life in human serum at pH 6.8; format: ADME, cell-free
How it was run: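 Incubation in human serum pooled from hospital blood samples, pH 6.8, without acetic acid stop; products analysed by HPLC; half-life determined.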

SMILES | half-life [1] | EC50 [2] | EC50 [3] | EC50 [4] | half-life [5] | half-life [6] | half-life [7]
Cc1cn([C@H]2C=C[C@@H](COP3(=O)OCc4cc(C=O)cc(C(C)(C)C)c4O3)O2)c(=O)[nH]c1=O (stereo partly specified) | 0.95 h | 450 nM | 600 nM | 17500 nM |  |  | 
Cc1cn([C@H]2C=C[C@@H](COP3(=O)OCc4cc(C=O)ccc4O3)O2)c(=O)[nH]c1=O (stereo partly specified) | 0.18 h | 410 nM | 150 nM | 5000 nM |  |  | 
Cc1cn([C@H]2C=C[C@@H](CO)O2)c(=O)[nH]c1=O [STAVUDINE] |  | 480 nM | 630 nM | 47500 nM |  |  | 
Cc1cn([C@H]2C=C[C@@H](COP3(=O)OCc4cc(CCC(=O)OCOC(=O)C(C)C)ccc4O3)O2)c(=O)[nH]c1=O (stereo partly specified) | 3.9 h | 260 nM | 600 nM | 1730 nM | 0.9 h |  | 
Cc1cn([C@H]2C=C[C@@H](COP3(=O)OCc4cc(CCC(=O)OCOC(=O)C(C)(C)C)ccc4O3)O2)c(=O)[nH]c1=O (stereo partly specified) | 5.6 h | 230 nM | 330 nM | 700 nM | 0.38 h |  | 
Cc1cc(C=O)cc2c1OP(=O)(OC[C@@H]1C=C[C@H](n3cc(C)c(=O)[nH]c3=O)O1)OC2 (stereo partly specified) | 0.35 h |  |  |  |  |  | 
Cc1cn([C@H]2C=C[C@@H](COP3(=O)OCc4cccc(C(C)(C)C)c4O3)O2)c(=O)[nH]c1=O (stereo partly specified) | 73 h | 180 nM | 650 nM | 330 nM |  |  | 
Cc1cccc2c1OP(=O)(OC[C@@H]1C=C[C@H](n3cc(C)c(=O)[nH]c3=O)O1)OC2 (stereo partly specified) | 17.5 h | 60 nM | 70 nM | 50 nM | 14.5 h |  | 
Cc1cn([C@H]2C=C[C@@H](COP3(=O)OCc4cc([N+](=O)[O-])ccc4O3)O2)c(=O)[nH]c1=O (stereo partly specified) |  | 290 nM | 400 nM | 40000 nM |  |  | 
CC(=O)OC(OC(C)=O)c1ccc2c(c1)COP(=O)(OC[C@@H]1C=C[C@H](n3cc(C)c(=O)[nH]c3=O)O1)O2 (stereo partly specified) | 1.2 h | 420 nM | 400 nM | 10500 nM | 0.08 h | 0.9 h | 1.5 h
Cc1cn([C@H]2C=C[C@@H](COP3(=O)OCc4cc(Br)ccc4O3)O2)c(=O)[nH]c1=O (stereo partly specified) | 0.88 h | 140 nM | 260 nM | 15000 nM |  |  | 
CC(=O)OC(OC(C)=O)c1cc2c(c(C(C)(C)C)c1)OP(=O)(OC[C@@H]1C=C[C@H](n3cc(C)c(=O)[nH]c3=O)O1)OC2 (stereo partly specified) | 7 h | 320 nM | 750 nM | 3000 nM | 0.12 h | 4.7 h | 8.7 h
CC(=O)OC(OC(C)=O)c1cc(C)c2c(c1)COP(=O)(OC[C@@H]1C=C[C@H](n3cc(C)c(=O)[nH]c3=O)O1)O2 (stereo partly specified) | 2.3 h |  |  |  | 0.08 h | 1.5 h | 3.6 h
